Our source for the cytotoxicity values is ChEMBL document CHEMBL4513216, “Probing the Open Global Health Chemical Diversity Library for Multistage-Active Starting Points for Next-Generation Antimalarials” (ACS Infect Dis, 2020).

The structures appear in SMILES notation.

This data set can be described thus: Toxicity liver stage against HepG2, at 10uM. Format: cell-based. Also noted: test concentration 10 uM, cell line HepG2-A16-CD81EGFP. The following applies: human, HepG2-A16-CD81EGFP cells; read-out: INHIBITION
Summed up:
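Uninfected HepG2-A16-CD81EGFP cells, 3 × 10^3 per well, 1536-well, plated on prespotted compound at 10 μM final, parasite-free screening media added to match infected plates; puromycin 10 μM positive, DMSO 0.5% negative; run in parallel with 48 h PbLuc assay at 37 °C, 5% CO2; viability by CellTiter-Glo luminescence, normalized to controls.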
Turning to `c1cc(CN2CCCC3(CCN(CC4CCCO4)CC3)C2)n[nH]1` (stereo not given), the cytotoxicity at 10 µM was -101%.

With `COc1ccc(CN(C)[C@@H]2COC[C@H]2c2ccc(F)cc2)cc1`, the cytotoxicity at 10 µM was found to be 10.9%.

Turning to `CC(C)N1C(=O)CC(N2CCN(c3ccc(F)cc3)CC2)C1=O` (stereo not given), the cytotoxicity at 10 µM was determined as 8.44%. The figure for `CC(=O)N[C@@H]1CN(C(=O)c2cnc3ccccc3c2)C[C@H]1O` is -12.1%; for `Cc1nc(C)n(C2CCCN(C(=O)c3cccc4[nH]ncc34)C2)n1` (stereo not given) it is -4.72%. Take `CCS(=O)(=O)N1CCN(C(=O)NC(C)C)CC2(CC(=O)N(C)C2)C1` (stereo not given): the cytotoxicity at 10 µM is 6.62%. To `Cc1oc(-c2ccco2)nc1CN1CCc2cncnc2C1` belongs 2.44%. To `CCCc1nnc(NCCn2nc(C)c(Cl)c2C)o1` belongs 1.89%; to `CCSCCNC(=O)c1ccc(S(=O)(=O)N2C[C@H]3C[C@@H]2CN3)cc1`, -1.98%; to `COc1ccc(C(=O)N2Cc3cc(C)ccc3OCC2CN(C)C)cc1` (stereo not given), -14.5%. The figure for `CCS(=O)(=O)NCC1Cn2nnc(-c3cccc(C)c3)c2CO1` (stereo not given) is -120%; for `CCc1cn[nH]c1C1CCN(C(=O)c2cc(C#N)c(=O)[nH]c2C)CC1` it is 2.39%.

On to `Cc1cc(C)n2nc(CC(=O)N[C@H]3C[C@H]4CN(C)CCN4C3)nc2n1`, for which the cytotoxicity at 10 µM is -2.9%.

`COCC(=O)N1CCCC1c1nccnc1Nc1nc(C)cs1` (stereo not given): the cytotoxicity at 10 µM is -3.36%.

For the molecule `CC(C)[C@H]1CN(Cc2ccccn2)C[C@@H]1NS(=O)(=O)C1CC1`, the cytotoxicity at 10 µM was -0.578%. The figure for `CNC(=O)c1ccc(CNC(=O)c2cc(C(C)C)n(C)n2)cc1` is -9.71%; for `CNC(=O)NC(=O)CCN1CCOC(c2ccc(Br)cc2)C1` (stereo not given) it is -2.42%; for `CN1CCC(c2nnc(CN3CCCC3)n2C2CC2)CC1` it is -11.4%. Turning to `CC(C)n1nnc(CC(=O)NCC2(c3ccccc3F)CCOCC2)n1`, the cytotoxicity at 10 µM worked out at 2.35%. The figure for `CCC(c1nc(C(C)C)nn1-c1ccccn1)n1cccn1` (stereo not given) is 5.66%; for `Cc1ccccc1CN(C)C(=O)CCc1nc(-c2nnc[nH]2)no1` it is -42.1%. The figure for `COCc1nc2cc(NCc3csc(C)n3)ccc2o1` is 0.873%; for `CNC(=O)CN1CCOCC12CCN(Cc1ccncc1)CC2` it is 3.07%; for `CC1CCN(Cc2cnc(S(=O)(=O)CC3CC3)n2CC2CCCO2)CC1` (stereo not given) it is 6.17%. To `Cc1ccc(-c2n[nH]cc2CN(Cc2nccn2C)C(C)C)cc1C` belongs 2.57%. As to `Cc1cccc(SC2CCN(C(=O)CCCn3cnnn3)CC2)c1`, the cytotoxicity at 10 µM is 0.647%. As for `COc1cccc(S(=O)(=O)CCN2CCC3(CC2)OCCO3)c1`, the cytotoxicity at 10 µM stood at 4.62%.

For the molecule `CCSc1ccccc1C(=O)N1CC2(COC(C)(C)OC2)C1`, the cytotoxicity at 10 µM is -3.45%.

For the molecule `CC(C)C(C(=O)NCc1ccccc1-n1cccn1)N(C)C` (stereo not given), the cytotoxicity at 10 µM was -3.17%.

With `CN(CCOc1cccc(S(C)(=O)=O)c1)c1ccccc1`, the cytotoxicity at 10 µM worked out at 2.3%.

Take `Cc1csc(C2(NCc3csc(C4CC4)n3)CCCC2)n1`: the cytotoxicity at 10 µM worked out at 4.32%.

As to `O=C1CCN(C(=O)NCCc2c[nH]c3ccc(Cl)cc23)CCN1`, the cytotoxicity at 10 µM worked out at 4.26%. With `CCn1cnnc1CNC(=O)C1COc2ccc(Cl)cc2C1` (stereo not given), the cytotoxicity at 10 µM is -0.845%. The figure for `O=C(c1ccc(C2CCCN2)s1)N1CCC2(CCCO2)CC1` (stereo not given) is -7.13%; for `CCC(=O)N1CCC2(CC1)CN(C(C)=O)c1ccc(C)cc12` it is 8.82%. For the molecule `COc1ccc(Cl)cc1NCC(=O)N(Cc1ccncc1)C1CC1`, the cytotoxicity at 10 µM stood at 13.7%. To `CC(=O)N1CCC(Oc2ccc(C#N)cn2)CC1` belongs -17.3%. For the molecule `Cc1nnc([C@]23COC[C@H]2CN(Cc2cnn(C)c2)C3)o1`, the cytotoxicity at 10 µM was -3.77%. As to `Cc1cccc(C)c1OCCNC(=O)C(C)n1cncn1` (stereo not given), the cytotoxicity at 10 µM was -1.46%. On to `CC(C)CCC1=NC2(CCN(C(=O)N3CCN(C)CC3)CC2)C(=O)N1`, for which the cytotoxicity at 10 µM was -6.08%. To `Cn1nccc1CN1CCOC(c2ccc(-c3cncnc3)cn2)C1` (stereo not given) belongs 3.27%; to `COC[C@]1(O)CCN(Cc2c[nH]c(CC3CCCC3)n2)CC1(C)C`, 17.7%; to `O=C(CCc1ccccn1)N1CCCC1`, -6.96%. On to `O=C(c1cc[nH]n1)N1CCCC1c1cncc(CN2CCOCC2)n1` (stereo not given), for which the cytotoxicity at 10 µM came to 9.31%.

With `Cc1cc(C)c(CNC(=O)NCCC2CCCO2)c(=O)[nH]1` (stereo not given), the cytotoxicity at 10 µM is -6.33%. To `CN(C)C(=O)N1CCN(CCCOc2ccccc2)[C@H]2CS(=O)(=O)C[C@H]21` belongs 0.666%; to `Cc1ncc(C(=O)NCCNc2ccncc2)s1`, 1.72%; to `COc1ccc(CC(=O)N2CCCC(n3cccn3)C2)cc1F` (stereo not given), -4.62%. To `NC(=O)N1CCCC(C(=O)NCCOc2ccc(F)cc2F)C1` (stereo not given) belongs 3.26%; to `Cc1noc(C)c1S(=O)(=O)N(C)Cc1nn(C)c(Cl)c1Cl`, -6.01%. For `O=C(Cc1ccc(-n2cccn2)cc1)N1CCCC(n2cccn2)C1` (stereo not given), the cytotoxicity at 10 µM was 4.6%. To `Cc1ccc2cc(C(=O)N3CCCN(C)CC3)ccc2n1` belongs -54.3%; to `CC[C@@H](C)[C@H](NC(=O)CCn1cc(C(C)=O)c2ccccc21)C(=O)O`, -5.27%; to `Clc1ccccc1CCn1ccnc1-c1cn(C2CCNCC2)nn1`, 0.33%. To `COC(=O)[C@H](C)NC(=O)COc1nn(C)c2nc(C)cc(C)c12` belongs -2.53%; to `O=C([C@H]1C[C@@H]2CCN(c3cccc(F)c3)C[C@H]2O1)N1CCCC1`, 1.99%. To `COc1ccc(CNCc2ccnc(N3CCCC3)c2)c(OC)c1` belongs 3.45%. `COCCNC(=O)[C@H]1C[C@@H]2CCN(Cc3nccs3)C[C@H]2O1`: the cytotoxicity at 10 µM is -68.2%. The figure for `O=C1CCC(C(=O)Nc2ccc(=O)n(Cc3ccccc3Cl)c2)N1` (stereo not given) is -1.36%. Consider `Cc1cccc(OCCNC(=O)C(C)S(=O)(=O)C2CCCC2)c1` (stereo not given), for which the cytotoxicity at 10 µM came out at 6.72%. The figure for `COCCc1noc(CN2CCOC(CN(C)C)C2)n1` (stereo not given) is -1.04%. The figure for `Cc1cccc(CN(Cc2nc3c(cnn3C)c(=O)[nH]2)C2CC2)c1` is 0.914%; for `CCc1nsc(N2CCCN(C(=O)c3ccsc3)CC2)n1` it is 5.73%. Take `COc1cc2nc(NCc3cc(C)on3)nc(N)c2cc1OC`: the cytotoxicity at 10 µM was -3.34%. The figure for `CCc1nnc2n1CCN(C(=O)c1ccc(-c3ccco3)nc1C)C2` is -7.23%; for `Cc1ccc(C(=O)NC(CN2CCCC2=O)c2ccccc2)c(=O)[nH]1` (stereo not given) it is -2.23%. The figure for `Cc1nn(C)c(Cl)c1C1CCCN1Cc1noc(C2CC2)n1` (stereo not given) is -1.64%; for `Cc1cnccc1CN(C)Cc1c[nH]nc1-c1ccc(F)cc1F` it is -5.93%; for `CC(=O)Nc1nc2c(s1)CN(CC(=O)Nc1ccc(C)c(Cl)c1)CC2` it is -6.17%.

Regarding `Cc1cccc(OCC(=O)N2CCN(C3CCOC3=O)CC2)c1C` (stereo not given), the cytotoxicity at 10 µM is -15%. To `O=C(CCn1cncn1)NC1CCc2nccn2C1` (stereo not given) belongs -4.39%; to `c1ccc(-c2nc(CN3CCCC(Cn4cncn4)C3)cs2)cc1` (stereo not given), -9.53%.

For the molecule `CCc1nc(Cn2c(=O)c3c(C(F)(F)F)cc(C)nc3n2C)no1`, the cytotoxicity at 10 µM came to 2.58%. The figure for `COc1cc(CN2CCCC(Nc3cccc(F)c3)C2)cc(OC)c1O` (stereo not given) is 1.66%. The figure for `CCN1CCN(C(=O)c2cn(Cc3ccccc3)c3ncccc23)CC1` is -1.6%. To `O=C(NCCn1ccnc1)c1cccc(Br)c1` belongs 9.3%; to `Cc1nc(NC(=O)c2ccc(-n3ncc(C#N)c3N)cc2)sc1C`, 7.13%. As to `CCN(Cc1ccccc1C)S(C)(=O)=O`, the cytotoxicity at 10 µM came to 9.23%. To `Cc1cc(CN2CCN(CC(O)C(C)(C)C)CC2)no1` (stereo not given) belongs -14.8%; to `O=C(CC1CCCC1)N1CCCC(c2n[nH]c3nccnc23)C1` (stereo not given), -2.6%. To `O=C([C@H]1CN(Cc2nccs2)C[C@H]2OCC[C@@H]12)N1CCCCO1` belongs -111%; to `Cc1ccc(N2CC[C@H]3O[C@@H](C(=O)N4CCCO4)CC[C@H]32)nn1`, 0.908%. For `COC(=O)CCC(=O)NC(C)Cc1ccccc1Br` (stereo not given), the cytotoxicity at 10 µM is -6.66%. To `COc1cc2c(cc1CN1C[C@@H](CN3CCOCC3)[C@@H](CO)C1)CCC2` belongs -2.37%. To `CNC(=O)C1(Cc2cc(C(C)C)no2)CCN(Cc2cccnc2)C1` (stereo not given) belongs 4.61%. With `Cc1nc2n(n1)CC(NCc1nc(C)c(C)o1)CC2` (stereo not given), the cytotoxicity at 10 µM was -0.925%. The figure for `O=C(Cc1csc(-c2ccco2)n1)N1CCN(CCO)CC1` is -0.337%; for `CC(=O)N1CCS(=O)(=O)[C@@H]2CCN(S(=O)(=O)CC(C)C)CC[C@@H]21` it is 6.1%; for `CCOc1ccc(CNCCCn2ccnc2)cc1Cl` it is -9.51%.

On to `CC(C)(C)c1cnc(CN2CCC(c3ccnn3CCO)CC2)o1`, for which the cytotoxicity at 10 µM was -3.15%.

Consider `CC(C)Nc1nc2c(cc1C(=O)NCC1CC1)CCN(S(C)(=O)=O)CC2`, for which the cytotoxicity at 10 µM was -1.48%.

As to `Cc1cc(CN2CCOC(CN(C)C)C2)no1` (stereo not given), the cytotoxicity at 10 µM is -0.759%. To `CNC(=O)[C@H]1CCS(=O)(=O)[C@@H]2CN(Cc3ccc(OC)cc3)C[C@H]12` belongs -10.3%; to `CN(Cc1ccco1)Cc1cnc2n1CCN(c1ccccn1)CC2`, -0.48%; to `O=C(c1ccccc1)N1C[C@H]2CC[C@@H](C1)N(C(=O)CN1CCOCC1)C2`, 9.23%.
